Tb hexokinase: Trypanosoma brucei hexokinase 1 inhibitors, primary screen, biochemical, G6PDH-coupled NADH absorbance, MLSCN library. hexokinase 1 [Trypanosoma brucei]. recombinant TbHK1, G6PDH-coupled NADH A340. inhibition, % at 10 µM. 0.11% of 220,000 active. AID 1430, 2008;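 active means inhibition of 50% or more in the single-dose primary screen; inactive means inhibition below 50%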
Runt-SMMHC FRET: inhibitors of RUNX1 Runt–CBFb-SMMHC binding, primary screen, biochemical, FRET, Cerulean-Runt, Venus-CBFb-SMMHC, uHTS. Cerulean-Runt/Venus-CBFb-SMMHC FRET ratio 530/480, 1 h. inhibition, % at 20 µM. 0.74% of 220,000 active;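 active means mean inhibition across duplicate retests at 20 µM reaching about 50%, limit read from the data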;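 further: 0% = DMSO wells and 100% = wells with excess untagged CBFb-SMMHC; inhibitors lower the FRET ratio by blocking Runt binding to CBFb-SMMHC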
p97 inhibitor: inhibitors of human p97 ATPase, primary screen, biochemical. Transitional endoplasmic reticulum ATPase (Homo sapiens), P55072. recombinant p97 ATPase, Kinase-Glo ATP luminescence, 3 h. inhibition, % at 8 µM. 0.42% of 220,000 active. AID 1481, 2009; in the data active means inhibition above about 15%;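 further: 0% = DMSO vehicle and 100% = wells lacking enzyme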
Target sequence (P55072 whole entry, looked up): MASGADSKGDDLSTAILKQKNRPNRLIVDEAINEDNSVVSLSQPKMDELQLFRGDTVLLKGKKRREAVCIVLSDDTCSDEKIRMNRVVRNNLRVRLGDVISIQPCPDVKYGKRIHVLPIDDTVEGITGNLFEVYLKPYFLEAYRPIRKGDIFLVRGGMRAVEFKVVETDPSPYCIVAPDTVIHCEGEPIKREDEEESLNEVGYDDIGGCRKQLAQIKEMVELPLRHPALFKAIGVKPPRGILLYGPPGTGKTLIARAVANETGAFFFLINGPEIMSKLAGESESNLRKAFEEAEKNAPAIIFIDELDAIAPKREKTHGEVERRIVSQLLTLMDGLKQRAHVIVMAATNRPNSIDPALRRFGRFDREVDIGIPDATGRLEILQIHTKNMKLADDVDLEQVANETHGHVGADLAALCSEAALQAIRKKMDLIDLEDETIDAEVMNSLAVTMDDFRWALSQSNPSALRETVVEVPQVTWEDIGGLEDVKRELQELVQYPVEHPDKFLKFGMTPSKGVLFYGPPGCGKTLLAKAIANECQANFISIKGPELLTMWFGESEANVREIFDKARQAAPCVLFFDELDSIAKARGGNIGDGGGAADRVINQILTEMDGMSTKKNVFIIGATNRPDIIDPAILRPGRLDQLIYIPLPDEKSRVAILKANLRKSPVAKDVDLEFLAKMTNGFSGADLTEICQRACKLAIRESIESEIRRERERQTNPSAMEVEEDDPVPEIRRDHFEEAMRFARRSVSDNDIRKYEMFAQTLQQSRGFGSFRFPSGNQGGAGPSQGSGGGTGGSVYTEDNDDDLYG
Hck-Nef inh: inhibitors of Nef-activated human Hck kinase, primary screen, biochemical, Z-Lyte FRET, 384-well, Hck-YEEI; Tyrosine-protein kinase HCK (Homo sapiens), P08631; Recombinant Hck-YEEI plus Nef, Z-Lyte FRET kinase assay; inhibition, % at 20 µM; 0.68% of 220,000 active;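 active means Hck-Nef kinase inhibition above about 50%, limit read from the data; inactive means inhibition below that limit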;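 further: 0% = DMSO with Hck plus Nef and 100% = Hck alone without Nef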
RanGTP-Impb inh: inhibitors of RanGTP-importin-beta interaction, primary screen, biochemical, FRET, CFP-Ran, YFP-importin-beta, homogeneous; Ran GTPase (GTP-bound) - importin-beta complex; cell-free CFP-Ran/YFP-importin-beta FRET ratio; inhibition, % (concentration not given with the values); 1.1% of 300,000 active;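 active means more than half of the replicate wells show a fall in the fluorescence ratio signal beyond about 16%, limit read from the data, passing the limit was not always enough; inconclusive means exactly half of the replicate wells pass the set limit; inactive means fewer than half of replicates pass the limit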;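 further: 0% = DMSO wells and 100% = Ran loaded with GDP instead of GTP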
Runt-CBFb FRET: inhibitors of RUNX1 Runt–CBFb binding, primary screen, biochemical, FRET, Cerulean-Runt, Venus-CBFb, uHTS; Runt-related transcription factor 1 (Homo sapiens) + Core-binding factor subunit beta …; Cerulean-Runt/Venus-CBFb FRET ratio 530/480, 1 h; inhibition, % at 20 µM; 0.46% of 220,000 active;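 active means inhibition over about 50% at 20 µM in the single-dose screen, limit read from the data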;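 further: 0% = DMSO wells and 100% = excess unlabeled CBFb competitor control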
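test system = Cerulean-Runt domain fusion protein, energy donor | probe or stimulus = Venus-CBFb binding partner, 100 nM | incubation = two 1 h room-temperature incubations shielded from light | detection = fluorescence energy transfer, 422 nm excitation, 530/480 nm emission | measure = loss of energy transfer signal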
RUNX1 CBFb TR: inhibitors of RUNX1 Runt–CBFb binding, biochemical, TR-FRET. inhibition, % at 20 µM. shares compounds with Runt-CBFb FRET. TR-FRET RUNX1 Runt domain-CBFb binding. 20% of 480 active; in the data active means inhibition above about 40%
* = called active by the depositor; ? = inconclusive; . = no result shown. Most compounds without a hit are left out; they make up all but 2.1% or so of the library.

SMILES | Tb hexokinase | Runt-SMMHC FRET | p97 inhibitor | Hck-Nef inh | RanGTP-Impb inh | Runt-CBFb FRET | RUNX1 CBFb TR
O=C(O)c1ccc(-n2c(-c3cc(-c4ccco4)[nH]n3)n[nH]c2=S)cc1 | -0.2 | 52.6 | 6.3 | -0.5 | ? | 52.7* | 81.1*
CCOC(=O)c1cc2c(=O)n3cccc(C)c3nc2n(CCOC)c1=NC(C)=O | -22.9 | 87.4* | 3.0 | 87.0* | 70.4* | 94.5* | -3.4
CCN(Cc1ccncc1)Cc1nc(Cc2ccccc2Cl)no1 | -4.6 | -3.4 | -0.9 | 0.8 | ? | -2.5 | .
Cc1ccc(N2CC(C(=O)Nc3nnc(SCC(=O)Nc4cc(C)on4)s3)CC2=O)cc1 (stereo unspecified) | 11.9 | -5.0 | 3.0 | 8.9 | -2.2 | -5.3 | .
Cc1cc(=O)oc2c(CN3CCC(C)CC3)c(O)c(Cl)cc12 | -21.6 | 140.2* | 1.1 | 117.9* | . | 77.2* | 41.2*
Cc1ccc(Cl)cc1N(C(=O)c1csnn1)C(C(=O)NC1CCCC1)c1ccco1 (stereo unspecified) | . | . | . | . | 0.2 | . | .
COc1ccc(CCn2c(=N)c(S(=O)(=O)c3ccc(Cl)cc3)cc3c(=O)n4ccccc4nc32)cc1 | . | . | . | . | 9.4 | . | .
c1ccc(C2CC(c3cccs3)=NN2c2ccccc2)cc1 (stereo unspecified) | -7.3 | 83.7* | 0.1 | -23.6 | 12.5 | 51.0* | 39.1
O=C(CCC1N=C2c3ccccc3N=C(SCc3ccc(F)cc3)N2C1=O)NCc1ccco1 (stereo unspecified) | -9.4 | 4.6 | 6.5 | 1.4 | ? | 1.9 | .
COc1cc(/C=N/NC(=O)c2sc(N)c(C#N)c2C)cc(Br)c1O | -7.2 | -0.4 | 7.6 | 34.4 | 1.3 | -3.1 | .
COc1ccc(N/C=C2/Sc3ccccc3NC2=O)cc1 | -8.2 | 54.0* | 5.9 | 25.6 | 0.5 | 61.4* | 13.9
COc1ccccc1S(=O)(=O)n1cc(Cc2ccccc2)c(N)n1 | 8.7 | 1.4 | -1.3 | 3.5 | -0.6 | -0.9 | .
Cc1ccc2nc3c(cc(C(=O)NCCCn4ccnc4)n3C)c(=O)n2c1 | -29.5 | 77.1* | 3.9 | 34.6 | -2.8 | 53.6* | -23.3
CCCCNc1nc2c(-c3ccccc3)nnn2c2ccccc12 | -15.8 | -28.4 | 9.0 | -19.1 | 4.5 | 0.5 | .
O=C(O)C1OC(Oc2cc3oc(-c4ccccc4)cc(=O)c3c(O)c2O)C(O)C(O)C1O (stereo unspecified) | -61.0 | 37.4 | 10.9 | 19.7 | 1.0 | 55.8* | 8.8
O=C(OCc1c(F)cccc1Cl)c1cccnc1Cl | . | . | . | . | -1.3 | . | .
COc1cc(S(=O)(=O)NCCc2ccc3c(c2)OCO3)ccc1-n1cnnn1 | 0.6 | -1.9 | 0.1 | 1.7 | -4.6 | 1.8 | .
COc1c(C)cc(C(=O)C2CCCN(C(=O)c3cc(C4CC4)[nH]n3)C2)cc1C (stereo unspecified) | . | . | . | . | 1.1 | . | .
Cc1cccnc1Nc1nc(-c2ccc(O)c(O)c2)cs1 | -5.7 | 51.6* | 1.3 | 0.8 | 0.6 | 64.6* | -22.5
COC(=O)c1ccc(C(=O)OC)c(N)c1 | -10.1 | 109.5* | 2.0 | 86.5* | . | 67.6* | 42.8*
CN(Cc1ccon1)Cc1cn(Cc2ccccc2)nc1-c1ccc2c(c1)OCO2 | -1.7 | -4.6 | -0.9 | 2.1 | 1.8 | -1.8 | .
O=C(O)C1CSC(c2ccco2)N1 (stereo unspecified) | -2.0 | -5.0 | 3.2 | 10.2 | 3.4 | 1.6 | .
COc1ccccc1N1C(=O)C=C(Sc2nc(C)cc(C)n2)C1=O | 2.1 | 68.5* | 0.1 | -172.3 | -2.9 | 59.7* | 36.8
CS(=O)(=O)N1Cc2ccccc2CC1C(=O)Nc1ccccc1C(N)=O (stereo unspecified) | 2.1 | 2.5 | 6.3 | 7.6 | ? | 2.5 | .
Nc1nc2ccc(S(=O)(=O)N3CCCCC3)cc2s1 | 7.1 | 55.6 | -0.8 | -1.3 | -4.6 | 56.5* | 6.4
SMILES | Tb hexokinase | Runt-SMMHC FRET | p97 inhibitor | Hck-Nef inh | RanGTP-Impb inh | Runt-CBFb FRET | RUNX1 CBFb TR
O=C(CN1CCCC1)Nc1c(Cl)cccc1Cl | . | . | . | . | -0.9 | . | .
O=CN/C=C/c1cc(O)ccc1O | 3.2 | 58.7* | -3.8 | -141.4 | . | 64.6* | -1.6
CCOC(=O)C1=C(C)N(c2ccc(C)cc2)C(=O)/C1=C\c1ccc(O)c(OC)c1 | 0.6 | -13.0 | 9.6 | -36.1 | 7.1 | 56.9* | 25.0
O=C(CSc1ncnc2ccccc12)c1ccco1 | -0.7 | 115.8* | 0.8 | 31.8 | ? | 59.0* | 41.9*
CC(=O)c1ccc(OC(=O)CCc2nc3ccccc3s2)cc1 | -1.7 | 37.2 | -5.5 | 5.6 | -2.5 | 58.7* | 41.8*
COc1ccc(CCNC(=O)C2CCN(S(=O)(=O)c3cccc4nsnc34)CC2)cc1OC | 5.7 | -1.9 | -5.5 | 0.5 | 4.8 | 81.0* | -6.1
Cc1ccc(-c2cn3nc(C)c(C)nc3n2)cc1 | -8.0 | 62.6 | 4.0 | -4.4 | -0.5 | 12.6 | .
Cc1nc(Nc2ccc(O)cc2)c2c3c(sc2n1)CCCC3 | -14.8 | 0.2 | 3.8 | 14.0 | 0.6 | 0.6 | .
COc1ccc(-c2cc(=O)oc3cc(O)ccc23)cc1 | . | . | . | . | -1.7 | . | .
CC(C)Cc1csc(NC(=O)c2ccccc2Cl)c1C(=O)O | 13.2 | -8.7 | 1.4 | 0.7 | -4.1 | 105.1* | 3.3
Cc1ccc(C(=O)n2nnc3ccccc32)cc1[N+](=O)[O-] | 0.7 | -2.0 | 1.3 | 3.3 | -8.1 | 88.9* | -8.3
Cn1cc(C(=O)Nc2ccc(F)c(Cl)c2)cn1 | 0.6 | 3.8 | 0.5 | -2.4 | -3.3 | 0.0 | .
O=C1Nc2ccccc2S/C1=C/NCc1ccccc1Cl | -5.7 | 25.8 | -3.0 | 29.3 | 0.2 | 59.3* | 13.9
CC(NC(=O)c1cc(-c2cccs2)on1)c1ccccc1 (stereo unspecified) | -2.1 | -1.9 | 0.3 | 4.2 | 1.0 | -0.8 | .
CCn1c(C)c(C(C)=O)c(N2CCN(c3ccccn3)CC2)nc1=S | -15.2 | 99.9* | -0.5 | -8.4 | 45.3* | 51.8* | -4.2
CC(C)Cn1c(-c2ccc(C#N)cc2)nc2c1c(=O)[nH]c(=O)n2CC(C)C | -10.5 | -0.9 | -1.8 | 1.8 | -3.5 | -1.7 | .

Assay outcomes from PubChem BioAssay.
